Calls of active or inactive are those of the source. No cut-off for these calls is given here.
Legend:
[1] = target: Amyloid-beta precursor protein (Homo sapiens) (UniProt P05067); experiment: Inhibition of HFIP pretreated Abeta42 (unknown origin) aggregation at elongation phase at 50 uM by Thioflavin-T fluorescence assay
Summary of the method: (§1)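 Aβ42 was held at 250 μM in HFIP for 30 min at room temperature, sonicated 5 min, dried under reduced pressure, then redissolved in 0.1% NH4OH. It was incubated at 25 μM with compound at 50 μM in PBS, pH 7.4, at 37 °C, sampled periodically over time. Th-T (5.0 μM, Gly-NaOH pH 8.5) fluorescence was read at ex 430/em 485 nm. Means ± SD, n = 8.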

[2] = target: Amyloid-beta precursor protein (Homo sapiens) (UniProt P05067); experiment: Inhibition of HFIP pretreated Abeta42 (unknown origin) aggregation at nucleation phase at 50 uM by Thioflavin-T fluorescence assay; summary of the method: as §1
[3] = target: Amyloid-beta precursor protein (Homo sapiens) (UniProt P05067); experiment: Inhibition of HFIP pretreated Abeta42 (unknown origin) aggregation at nucleation phase assessed as time required for nucleation of Abeta42 at 50 uM by Thioflavin-T fluorescence assay; summary of the method: as §1
[4] = target: Amyloid-beta precursor protein (Homo sapiens) (UniProt P05067); experiment: Inhibition of Abeta42 (unknown origin) aggregation at early stage incubated for 8 hrs by Thioflavin-T fluorescence assay
Summary of the method: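 Synthetic Aβ42 (250 μM stock in 0.1% NH4OH), final 25 μM, with compound at 50 μM final (5 mM ethanol stock) in PBS (50 mM sodium phosphate, 100 mM NaCl, pH 7.4), 37 °C for 8 h. An aliquot was mixed with 5.0 μM Th-T in 5.0 mM Gly-NaOH, pH 8.5, and read at ex 430/em 485 nm. Eight points were measured per time.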

[5] = Solubility of the compound in phosphate-buffered saline at pH 7.4 at 50 uM; type: physicochemical; conditions: buffer, pH 7.4, 50 µM
[6] = target: Amyloid-beta precursor protein (Homo sapiens) (UniProt P05067); experiment: Inhibition of HFIP pretreated Abeta42 (unknown origin) aggregation at nucleation phase assessed as time delay for Abeta42 aggregation velocity at 50 uM by sedimentation assay
Summary of the method: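 HFIP-pretreated Aβ42 (25 μM) and compound (50 μM) were incubated in PBS, pH 7.4, at 37 °C over a time course. Samples were centrifuged at 15 000 rpm, 4 °C, 10 min. Supernatant Aβ42 was quantified by reversed-phase HPLC (ODS, 10–50% CH3CN in 0.1% NH4OH over 30 min, 1.0 mL/min, UV detection). Means ± SE, n = 2.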

Chain of Amyloid-beta precursor protein (Homo sapiens) (P05067 whole entry): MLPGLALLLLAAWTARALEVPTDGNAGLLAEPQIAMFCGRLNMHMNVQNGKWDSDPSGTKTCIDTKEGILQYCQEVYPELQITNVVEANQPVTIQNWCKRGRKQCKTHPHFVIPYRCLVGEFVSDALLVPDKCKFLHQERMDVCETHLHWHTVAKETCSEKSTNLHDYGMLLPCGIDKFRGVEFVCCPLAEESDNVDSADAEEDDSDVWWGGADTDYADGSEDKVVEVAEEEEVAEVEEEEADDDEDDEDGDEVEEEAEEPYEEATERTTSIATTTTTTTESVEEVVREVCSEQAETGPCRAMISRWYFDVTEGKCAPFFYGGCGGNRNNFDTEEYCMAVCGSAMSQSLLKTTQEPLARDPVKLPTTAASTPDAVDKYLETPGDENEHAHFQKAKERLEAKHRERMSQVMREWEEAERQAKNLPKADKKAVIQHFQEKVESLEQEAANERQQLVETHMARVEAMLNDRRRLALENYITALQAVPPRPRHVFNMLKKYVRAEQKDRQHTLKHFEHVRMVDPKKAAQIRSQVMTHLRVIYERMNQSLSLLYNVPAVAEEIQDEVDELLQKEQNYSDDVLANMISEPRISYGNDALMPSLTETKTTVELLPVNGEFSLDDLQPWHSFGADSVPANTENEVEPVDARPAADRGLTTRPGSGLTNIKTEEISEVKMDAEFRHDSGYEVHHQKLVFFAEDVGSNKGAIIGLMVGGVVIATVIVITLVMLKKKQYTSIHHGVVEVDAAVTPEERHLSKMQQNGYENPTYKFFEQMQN

inhibition [1]	inhibition [2]	TIME [3] [h]	inhibition [4]	solubility [5]	TIME [6] [h]	SMILES
inactive	inactive	–	–	–	–	C[C@H]1[C@H](C)CC[C@]2(C(=O)O)CC[C@]3(CO)C(=CC[C@@H]4[C@@]5(C)CC[C@H](O)C(C)(C)[C@@H]5CC[C@]43C)[C@H]12
–	–	10	Active	Soluble	–	COc1cc(/C=C\C(=O)OC[C@@]23CC[C@@]4(C(=O)O)CC[C@@H](C)[C@H](C)[C@H]4C2=CC[C@@H]2[C@@]4(C)CC[C@H](O)C(C)(C)[C@@H]4CC[C@]23C)ccc1O
inactive	inactive	–	–	–	–	COc1cc(/C=C/C(=O)OC[C@@]23CC[C@@]4(CO)CC[C@@H](C)[C@H](C)[C@H]4C2=CC[C@@H]2[C@@]4(C)CC[C@H](O)C(C)(C)[C@@H]4CC[C@]23C)ccc1O
inactive	inactive	–	–	–	–	C[C@H]1[C@H](C)CC[C@]2(C(=O)O)CC[C@]3(C)C(=CC[C@@H]4[C@@]5(C)CC[C@H](O)C(C)(C)[C@@H]5CC[C@]43C)[C@H]12
–	–	12	Active	Soluble	8	COc1cc(/C=C/C(=O)OC[C@@]23CC[C@@]4(C(=O)O)CC[C@@H](C)[C@H](C)[C@H]4C2=CC[C@@H]2[C@@]4(C)CC[C@H](O)C(C)(C)[C@@H]4CC[C@]23C)ccc1O
inactive	inactive	–	–	–	–	COC(=O)[C@]12CC[C@@H](C)[C@H](C)[C@H]1C1=CC[C@@H]3[C@@]4(C)CC[C@H](O)C(C)(C)[C@@H]4CC[C@@]3(C)[C@]1(COC(=O)/C=C/c1ccc(O)c(OC)c1)CC2
–	–	10	Active	Soluble	–	COc1cc(/C=C/C(=O)OC[C@@]23CC[C@@]4(C(=O)O)CCC(C)(C)C[C@H]4C2=CC[C@@H]2[C@@]4(C)CC[C@H](O)C(C)(C)[C@@H]4CC[C@]23C)ccc1O
–	–	10	Active	Soluble	–	COc1cc(/C=C\C(=O)OC[C@@]23CC[C@@]4(C(=O)O)CCC(C)(C)C[C@H]4C2=CC[C@@H]2[C@@]4(C)CC[C@H](O)C(C)(C)[C@@H]4CC[C@]23C)ccc1O
inactive	inactive	–	–	–	–	CC(=O)OC[C@@]12CC[C@@]3(C(=O)O)CC[C@@H](C)[C@H](C)[C@H]3C1=CC[C@@H]1[C@@]3(C)CC[C@H](O)C(C)(C)[C@@H]3CC[C@]12C
